Source: ChEMBL document CHEMBL3045005, “Synthesis and biological evaluation of new analogues of the active fungal metabolites N-(2-methyl-3-oxodecanoyl)-2-pyrroline and N-(2-methyl-3-oxodec-8-enoyl)-2-pyrroline (II)” (2000)
Active and inactive are the calls of the source. The rule behind the calls is not given here.

What was measured:
Penicillium italicum [1] = assay: Fungicidal activity against Penicillium italicum CECT 2294 assessed as inhibition of radial mycelial growth at 100 ug/mL after 4 days; type: functional; details: CECT 2294, 96 h, read-out: GI
Outline: (§1)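 Compounds in acetone incorporated into PDA at 100 µg/mL. Acetone-only plates were the negative control, and benomyl at 2.5 µg/mL was the positive control. Plates were inoculated with spores from 7-day-old PDA cultures and incubated at 28 °C for 4 days (6 days for R. necatrix and V. dahliae). Radial mycelial growth was measured and % inhibition calculated against the control. Triplicate determinations, mean ± SD, ANOVA/LSD.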

Colletotrichum coccodes [2] = assay: Fungicidal activity against Colletotrichum coccodes CCM 327 assessed as inhibition of radial mycelial growth at 100 ug/mL after 4 days; type: functional; details: CCM 327, 96 h, read-out: GI; outline: as §1
Aspergillus parasiticus [3] = assay: Fungicidal activity against Aspergillus parasiticus CECT 2681 assessed as inhibition of radial mycelial growth at 100 ug/mL after 4 days; type: functional; details: CECT 2681, 96 h, read-out: GI; outline: as §1
Verticillium dahliae [4] = assay: Fungicidal activity against Verticillium dahliae CCM 269 assessed as inhibition of radial mycelial growth at 100 ug/mL after 6 days; type: functional; details: CCM 269, 144 h, read-out: GI; outline: as §1
Geotrichum candidum [5] = assay: Fungicidal activity against Galactomyces geotrichum CCM 245 assessed as inhibition of radial mycelial growth at 100 ug/mL after 4 days; type: functional; details: CCM 245, 96 h, read-out: GI; outline: as §1
Alternaria alternata [6] = assay: Fungicidal activity against Alternaria tenuis CECT 2662 assessed as inhibition of radial mycelial growth at 100 ug/mL after 4 days; type: functional; details: CECT 2662, 96 h, read-out: GI; outline: as §1
[7] = system: Fusarium oxysporum f. sp. niveum; assay: Fungicidal activity against Fusarium oxysporum f. sp. niveum CCM 259 assessed as inhibition of radial mycelial growth at 100 ug/mL after 4 days; type: functional; details: CCM 259, 96 h, read-out: GI; outline: as §1
[8] = system: Colletotrichum gloeosporioides; assay: Fungicidal activity against Colletotrichum gloeosporioides CECT 2859 assessed as inhibition of radial mycelial growth at 100 ug/mL after 4 days; type: functional; details: CECT 2859, 96 h, read-out: GI; outline: as §1
Trichothecium roseum [9] = assay: Fungicidal activity against Trichothecium roseum CECT 2410 assessed as inhibition of radial mycelial growth at 100 ug/mL after 4 days; type: functional; details: CECT 2410, 96 h, read-out: GI; outline: as §1
Fusarium culmorum [10] = assay: Fungicidal activity against Fusarium culmorum CCM 172 assessed as inhibition of radial mycelial growth at 100 ug/mL after 4 days; type: functional; details: CCM 172, 96 h, read-out: GI; outline: as §1
Trichoderma viride [11] = assay: Fungicidal activity against Hypocrea rufa CECT 2423 assessed as inhibition of radial mycelial growth at 100 ug/mL after 4 days; type: functional; details: CECT 2423, 96 h, read-out: GI; outline: as §1
Oncopeltus fasciatus [12] = assay: Insecticidal activity against Oncopeltus fasciatus third-instar nymphs reared on diet based on sunflower seeds assessed as insect mortality at 5 to 10 ug/cm2 relative to untreated control; type: functional, organism-based
[13] = system: Fusarium oxysporum f. sp. gladioli; assay: Fungicidal activity against Fusarium oxysporum f. sp. gladioli CCM 233 assessed as inhibition of radial mycelial growth at 100 ug/mL after 4 days; type: functional; details: CCM 233, 96 h, read-out: GI; outline: as §1
Oncopeltus fasciatus [14] = assay: Insecticidal activity against Oncopeltus fasciatus third-instar nymphs reared on diet based on sunflower seeds assessed as insect mortality at 10 ug/cm2 relative to untreated control; type: functional
Trichothecium roseum [15] = assay: Fungicidal activity against Trichothecium roseum CECT 2410 assessed as inhibition of radial mycelial growth at 2.5 ug/mL after 4 days; type: functional; details: CECT 2410, 96 h, read-out: GI
Outline: (§2)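 Benomyl added to PDA at 2.5 µg/mL; acetone-only PDA plates served as controls. Plates were inoculated with spores from seven-day-old PDA cultures of each fungus and incubated at 28 °C for 4 days. Radial mycelial growth was measured and % inhibition was calculated against control-plate growth. Three independent determinations; means ± SD; ANOVA with LSD test.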

Alternaria alternata [16] = assay: Fungicidal activity against Alternaria tenuis CECT 2662 assessed as inhibition of radial mycelial growth at 2.5 ug/mL after 4 days; type: functional; details: CECT 2662, 96 h, read-out: GI; outline: as §2
[17] = system: Colletotrichum gloeosporioides; assay: Fungicidal activity against Colletotrichum gloeosporioides CECT 2859 assessed as inhibition of radial mycelial growth at 2.5 ug/mL after 4 days; type: functional; details: CECT 2859, 96 h, read-out: GI; outline: as §2
[18] = system: Phytophthora citrophthora; assay: Fungicidal activity against Phytophthora citrophthora assessed as inhibition of radial mycelial growth at 2.5 ug/mL after 4 days; type: functional; details: 96 h, read-out: GI; outline: as §2
[19] = system: Fusarium oxysporum f. sp. niveum; assay: Fungicidal activity against Fusarium oxysporum f. sp. niveum CCM 259 assessed as inhibition of radial mycelial growth at 2.5 ug/mL after 4 days; type: functional; details: CCM 259, 96 h, read-out: GI; outline: as §2
[20] = system: Fusarium oxysporum f. sp. gladioli; assay: Fungicidal activity against Fusarium oxysporum f. sp. gladioli CCM 233 assessed as inhibition of radial mycelial growth at 2.5 ug/mL after 4 days; type: functional; details: CCM 233, 96 h, read-out: GI; outline: as §2
Trichoderma viride [21] = assay: Fungicidal activity against Hypocrea rufa CECT 2423 assessed as inhibition of radial mycelial growth at 2.5 ug/mL after 4 days; type: functional; details: CECT 2423, 96 h, read-out: GI; outline: as §2
Geotrichum candidum [22] = assay: Fungicidal activity against Galactomyces geotrichum CCM 245 assessed as inhibition of radial mycelial growth at 2.5 ug/mL after 4 days; type: functional; details: CCM 245, 96 h, read-out: GI; outline: as §2
Fusarium culmorum [23] = assay: Fungicidal activity against Fusarium culmorum CCM 172 assessed as inhibition of radial mycelial growth at 2.5 ug/mL after 4 days; type: functional; details: CCM 172, 96 h, read-out: GI; outline: as §2
Penicillium italicum [24] = assay: Fungicidal activity against Penicillium italicum CECT 2294 assessed as inhibition of radial mycelial growth at 2.5 ug/mL after 4 days; type: functional; details: CECT 2294, 96 h, read-out: GI; outline: as §2
Aspergillus parasiticus [25] = assay: Fungicidal activity against Aspergillus parasiticus CECT 2681 assessed as inhibition of radial mycelial growth at 2.5 ug/mL after 4 days; type: functional; details: CECT 2681, 96 h, read-out: GI; outline: as §2
Colletotrichum coccodes [26] = assay: Fungicidal activity against Colletotrichum coccodes CCM 327 assessed as inhibition of radial mycelial growth at 2.5 ug/mL after 4 days; type: functional; details: CCM 327, 96 h, read-out: GI; outline: as §2
Verticillium dahliae [27] = assay: Fungicidal activity against Verticillium dahliae CCM 269 assessed as inhibition of radial mycelial growth at 2.5 ug/mL after 6 days; type: functional; details: CCM 269, 144 h, read-out: GI
Outline: as §2, with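 “cultures” for “cultures of each fungus”, “6” for “4”, “relative to control plates.” for “against control-plate growth.”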

Oncopeltus fasciatus [28] = assay: Insecticidal activity against Oncopeltus fasciatus third-instar nymphs reared on diet based on sunflower seeds assessed as insect mortality at 5 ug/cm2 relative to untreated control; type: functional
Oncopeltus fasciatus [29] = assay: Insecticidal activity against Oncopeltus fasciatus third-instar nymphs reared on diet based on sunflower seeds assessed as insect mortality at 7.5 ug/cm2 relative to untreated control; type: functional

Row | Structure (SMILES) | inhibition of growth at 100 µg/mL (Penicillium italicum [1]) [%] | inhibition of growth at 100 µg/mL (Colletotrichum coccodes [2]) [%] | inhibition of growth at 100 µg/mL (Aspergillus parasiticus [3]) [%] | inhibition of growth at 100 µg/mL (Verticillium dahliae [4]) [%] | inhibition of growth at 100 µg/mL (Geotrichum candidum [5]) [%] | inhibition of growth at 100 µg/mL (Alternaria alternata [6]) [%] | inhibition of growth at 100 µg/mL [7] [%] | inhibition of growth at 100 µg/mL [8] [%] | inhibition of growth at 100 µg/mL (Trichothecium roseum [9]) [%] | inhibition of growth at 100 µg/mL (Fusarium culmorum [10]) [%] | inhibition of growth at 100 µg/mL (Trichoderma viride [11]) [%] | Activity (Oncopeltus fasciatus [12]) | inhibition of growth at 100 µg/mL [13] [%] | also measured
1 | CC(C(=O)C(C)(C)C(=O)N1CCCC1)c1cccc(Oc2ccccc2)c1 (stereo not drawn) | 17.8 | 55.7 | 37.9 | 22.7 | 11.7 | 55.2 | 36.9 | 62.2 | 53.2 | 16.3 | 38.7 | inactive | 34.8 | –
2 | CCCCCCCC(=C1C(=O)OC(C)(C)OC1=O)N1CC=CC1 | 29.9 | 18.8 | 39.3 | 13.9 | 23.9 | 21.1 | 28 | 29.9 | 38.6 | 39.7 | 54 | – | 26 | mortality at 10 µg/cm2 (Oncopeltus fasciatus [14]): 40%
3 | CCCCNC(=O)n1c(NC(=O)OC)nc2ccccc21 [BENOMYL] | – | – | – | – | – | – | – | – | – | – | – | – | – | inhibition of growth at 2.5 µg/mL (Trichothecium roseum [15]): 100%; inhibition of growth at 2.5 µg/mL (Alternaria alternata [16]): 0%; inhibition of growth at 2.5 µg/mL [17]: 100%; inhibition of growth at 2.5 µg/mL [18]: 100%; inhibition of growth at 2.5 µg/mL [19]: 100%; inhibition of growth at 2.5 µg/mL [20]: 11.1%; inhibition of growth at 2.5 µg/mL (Trichoderma viride [21]): 100%; inhibition of growth at 2.5 µg/mL (Geotrichum candidum [22]): 0%; inhibition of growth at 2.5 µg/mL (Fusarium culmorum [23]): 87%; inhibition of growth at 2.5 µg/mL (Penicillium italicum [24]): 100%; inhibition of growth at 2.5 µg/mL (Aspergillus parasiticus [25]): 100%; inhibition of growth at 2.5 µg/mL (Colletotrichum coccodes [26]): 100%; inhibition of growth at 2.5 µg/mL (Verticillium dahliae [27]): 100%
4 | CC1=C(C2CC2)OC2CCCN2C1=O (stereo not drawn) | 23.6 | 37.8 | 11.3 | 65.4 | 0 | 23.9 | 26.2 | 11.8 | 0 | 38.9 | 0 | inactive | 24.1 | –
5 | CC(C(=O)C(C)c1cccc(Oc2ccccc2)c1)C(=O)N1CCCC1 (stereo not drawn) | 22.2 | 37.6 | 27.9 | 19 | 12.3 | 39.5 | 17.4 | 41.4 | 46.6 | 23.5 | 30.7 | inactive | 23.1 | –
6 | CCCCCCCC(O)C(C)C(=O)N1CCCC1=O (stereo not drawn) | 33.3 | 69 | 31.5 | 45.9 | 0 | 38.1 | 33.3 | 36.6 | 19.6 | 24.3 | 38 | inactive | 36.5 | –
7 | CCCCCCCC(=O)C(C)C(=O)N1CCCC1=O (stereo not drawn) | 8.6 | 52 | 31.7 | 56.2 | 24.4 | 47.5 | 21 | 35.6 | 49.5 | 18.1 | 21.1 | inactive | 26.8 | –
8 | CCCCCCCC(=O)CC(=O)N1CCCC1=O | 26.4 | 48.3 | 21.3 | 49.8 | 0 | 30.2 | 27.6 | 34.5 | 0 | 8.2 | 22 | inactive | 35.5 | –
9 | CCCCCCCC(=O)N1CC=CC1 | 31.2 | 76.7 | 19.3 | 39.6 | 0 | 51.4 | 30.5 | 35.4 | 34.3 | 24.5 | 38 | – | 38.5 | mortality at 5 µg/cm2 (Oncopeltus fasciatus [28]): 20%; mortality at 7.5 µg/cm2 (Oncopeltus fasciatus [29]): 100%
